T cell HTS = T cell immune modulation candidate; 330,000 compounds, 0.068% hits; response (vesicle binding), % at 7 µM; AID 2052; 2C CD8+ T cell-vesicle binding, flow cytometry; stronger effect = lower value;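 active means response, share of CD8 T cells binding vesicles, and their 90th percentile fluorescence all below set limits, cut at about 80% in these data, passing the limit was not always enough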;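 further: values below 100% mean blocked vesicle binding to the CD8+ T cells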
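Material: 2C TCR transgenic mouse naive CD8+ T cells, MACS-purified. Also added: QL9-charged Drosophila Ld/ICAM-1/B7-1 vesicles. Timing: binding 1.5 h at 37 °C. Measured by: high-throughput flow cytometry with anti-B7-1 and anti-CD8 staining. Read-out: percent CD8+ FL2 mean versus row control. Controls: Unloaded micro-vesicles (low), QL9 vesicles with 0.7% DMSO (high).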
PP5 primary = inhibitors of human protein phosphatase 5 (PP5); purified PP5c, OMFP substrate fluorescence; inhibition, % at 6.7 µM; 320,000 compounds, 0.18% hits; AID 1987;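 active means inhibition above the campaign's mean inhibition across all tested compounds plus 3 SD, cut at about 9.5% in these data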;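 further: 0% = DMSO only and 100% = 100 µM cantharidin control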
PP1 inh = PP1-alpha (human) inhibition in PP5 counter-screen; P62136; purified PP1alpha, OMFP fluorescence; inhibition, % at 6.7 µM; 320,000 compounds, 0.9% hits; AID 2235;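 active means inhibition above the mean inhibition of all tested compounds plus 3 SD, computed separately for each screening campaign, cut at about 15% in these data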
Target sequence (P62136 whole entry, looked up): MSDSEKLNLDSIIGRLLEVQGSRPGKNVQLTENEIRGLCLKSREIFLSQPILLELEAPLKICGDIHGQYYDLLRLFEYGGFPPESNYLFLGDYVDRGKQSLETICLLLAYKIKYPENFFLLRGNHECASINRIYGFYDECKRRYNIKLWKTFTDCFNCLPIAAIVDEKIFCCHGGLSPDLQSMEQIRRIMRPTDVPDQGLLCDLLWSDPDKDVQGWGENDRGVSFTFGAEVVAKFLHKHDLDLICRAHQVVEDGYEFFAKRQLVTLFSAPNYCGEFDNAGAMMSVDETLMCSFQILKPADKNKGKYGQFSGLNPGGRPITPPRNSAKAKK
m5-HT2A agonist = agonists of mouse serotonin 5-HT2A receptor (HTR2A) | P35363 | CHO-K1 mHTR2A beta-arrestin complementation, luminescence; percent of 30 µM serotonin response | activation, % at 7.6 µM | 360,000 compounds, 0.66% hits | AID 624169;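 active means activation above a run cutoff, the mean activation of all tested compounds plus 3 SD, cut at about 14% in these data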;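 further: 0% = plate median of compound wells and 100% = 30 µM serotonin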
GASC-1 inh = blocks human GASC-1 demethylase activity. Q9H3R0. GST-JMJD2C(1-420) H3K9me3 demethylation, DELFIA europium. inhibition, % at 2.35 µM. 330,000 compounds, 0.069% hits. AID 2099;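 active means more than half of a compound's replicate wells show inhibition beyond 50%, single wells judged on their own value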;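 further: signal counts dimethyl H3K9 product captured on neutravidin plate; 0% = median of DMSO wells and 100% = 0.3 times that DMSO median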
Target sequence (Q9H3R0 1-420 limits assumed): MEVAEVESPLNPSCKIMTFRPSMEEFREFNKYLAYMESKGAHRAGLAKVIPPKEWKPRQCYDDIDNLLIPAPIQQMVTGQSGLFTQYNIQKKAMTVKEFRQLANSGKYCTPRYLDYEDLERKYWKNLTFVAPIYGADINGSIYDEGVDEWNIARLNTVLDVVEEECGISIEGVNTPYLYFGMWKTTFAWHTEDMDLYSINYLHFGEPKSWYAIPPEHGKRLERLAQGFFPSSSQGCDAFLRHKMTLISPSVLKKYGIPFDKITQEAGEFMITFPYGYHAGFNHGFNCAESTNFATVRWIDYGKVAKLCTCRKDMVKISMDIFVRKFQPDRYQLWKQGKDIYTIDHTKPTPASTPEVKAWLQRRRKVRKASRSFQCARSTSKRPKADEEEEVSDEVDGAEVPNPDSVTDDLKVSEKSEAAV
PP1 inh confirm = confirmation of human PP1 phosphatase inhibitors; shares compounds with PP1 inh; purified PP1alpha, OMFP substrate fluorescence; inhibition, % at 6.7 µM; 1,900 compounds, 52% hits; AID 2358;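 active means mean PP1 inhibition above a set limit taken from the earlier primary screen, cut at about 15% in these data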
PP5 counter = PP5 phosphatase inhibition, counter-screen for PP1 inhibitors; shares compounds with PP1 inh; purified PP5c, OMFP fluorescence; inhibition, % at 6.7 µM; 1,900 compounds, 4% hits; AID 2360;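 active means mean PP5 inhibition over triplicate wells above about 9.5% taken from the earlier PP1 screen, limit read from the data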
The depositor's hits bear a star; i = inactive; . = not tested or not shown. Only some compounds are listed: those with a hit (about 1.7% of all), similar ones and a draw of the others.

SMILES | T cell HTS | PP5 primary | PP1 inh | m5-HT2A agonist | GASC-1 inh | PP1 inh confirm | PP5 counter
COc1ccc(NC(=O)NNC(=O)COc2ccc3cc(Br)ccc3c2)cc1 | 323.6 | . | . | -8.7 | 4.9 | . | .
O=S(=O)(O)c1cccc2c(N=Nc3ccc(O)c4ncccc34)cccc12 | 69.3 | 1.3 | 46.8* | -1.8 | -1.9 | 18.9* | -2.1
C[C@@H]1CCCCO[C@@H](CN(C)CC2CC2)[C@@H](C)CN([C@H](C)CO)C(=O)c2cc(N(C)C)ccc2O1 | . | . | . | 1.6 | . | . | .
CCCCn1c2ccccc2c2nnc(SCC(=O)NC3=NN=C(c4ccccc4)CS3)nc21 | i | 2.4 | 26.1* | . | 1.7 | 26.5* | 3.4
CCC(c1nnnn1-c1ccc2c(c1)OCCO2)N1CCN(c2ccc(C)cc2)CC1 (configuration not stated) | . | . | . | -2.8 | . | . | .
CCC1CCCCN1Cc1nc2c(c(=O)n(C)c(=O)n2C)n1CC(C)C (configuration not stated) | 295.5 | 2.1 | -5.8 | 8.7 | -4.2 | . | .
O=[N+]([O-])c1cc(-c2nnc(Nc3ccccc3)c3ccccc23)ccc1N1CCOCC1 | 110.2 | 2.1 | 1.4 | 11.2 | -4.4 | . | .
Cc1c(NS(=O)(=O)c2ccc3c(c2)c(=O)n(C)c(=O)n3C)c(=O)n(-c2ccccc2)n1C | 302.3 | 0.9 | 36.3* | 1.8 | 9.7 | -2.1 | -3.6
CN(CC(=O)Nc1ccc(F)c(F)c1F)C(=O)C1(c2ccccc2)CC1 | . | . | . | 1.7 | . | . | .
O=C(Nc1ccc(NC(=O)c2sc3ccccc3c2Cl)cc1Cl)c1ccco1 | 459.5 | -2.1 | 19.9* | 0.4 | 16.8 | 28.3* | -0.4
O=C(N/N=C/c1ccc(O)c2ncccc12)c1cccc(Br)c1 | 549.2 | -0.7 | 20.9* | -7.6 | 37.8 | 18.1* | 0.6
Cc1ccc(Nc2cc(C)nc(NCc3ccccc3)n2)cc1 | 389.3 | 4.8 | 17.7* | -6.0 | 0.1 | 4.2 | 4.1
Cc1cccc(N2CCN(C(=O)c3ccc(N4CCCC4=O)cc3)CC2C)c1 (configuration not stated) | 262.7 | -4.2 | -5.2 | -2.9 | -11.6 | . | .
Cc1ccc(C2C=CC(C#N)=CN2Cc2ccccc2)cc1 (configuration not stated) | . | . | . | -10.8 | . | . | .
O=C(COC(=O)c1ccccc1)NCCC1=CCCCC1 | 262.5 | 1.3 | -3.5 | -1.4 | -4.9 | . | .
CC1(C(=O)Nc2cnc3ccccc3c2)CCN1CCOc1ccccc1 (configuration not stated) | . | . | . | -2.9 | . | . | .
CC1CC(=O)c2c(cc3c(-c4c(O)cc(O)c5c(O)c6c(cc45)OC(C)CC6=O)c(O)cc(O)c3c2O)O1 (configuration not stated) | 228.4 | 1.0 | 69.7* | -9.3 | 10.3 | 48.2* | 1.9
Cc1cc(N2C(=O)C(O)=C(C(=O)c3ccco3)C2c2cccc(Oc3ccccc3)c2)no1 (configuration not stated) | 101.2 | -0.1 | 25.3* | 4.7 | -18.4 | 26.4* | 2.2
Cc1ccc(NC(=O)NCC2CCN(Cc3cccc(Cl)c3)CC2)c(Cl)c1 | 556.8 | 2.0 | 26.8* | -2.4 | 3.0 | -6.5 | -3.2
CC(=O)O/N=C1\C(=O)N(Cc2ccc(C)cc2)c2ccccc21 | . | . | . | -6.4 | . | . | .
NC(=O)CC(NC(=O)Cc1cccc2ccccc12)c1ccc(NC2CCCCCC2)c([N+](=O)[O-])c1 (configuration not stated) | 834.1 | 1.8 | 23.6* | 4.5 | -1.5 | 24.5* | -3.5
O=C(Nn1c(C2CCCCC2)nc2ccccc2c1=O)c1cc(Cl)ccc1[N+](=O)[O-] | 432.6 | -0.7 | -1.9 | -0.3 | -41.1 | . | .
CC(C)[C@H](NC(=O)c1ccccc1Cl)C(=O)Nc1nc(-c2ccccn2)cs1 | 252.9 | 2.8 | 17.6* | -4.0 | -11.7 | 26.9* | 0.3
Nc1ccc2c(c1)C/C(=C/c1ccco1)C2=O | 426.8 | 0.3 | 51.2* | -0.9 | -7.1 | 9.0 | 2.6
COC(=O)C1(C)CCCC2(C)C3CCC(C(C)C)C(CO)C3C(CO)CC12 (configuration not stated) | . | . | . | 4.8 | . | . | .
SMILES | T cell HTS | PP5 primary | PP1 inh | m5-HT2A agonist | GASC-1 inh | PP1 inh confirm | PP5 counter
CCOc1cc(CNc2nn[nH]n2)ccc1OCC(=O)NC(C)(C)C | 359.6 | 0.1 | -7.6 | 1.9 | 41.3 | . | .
Cc1cc2oc(=O)cc(CN3CCOCC3)c2cc1Cl | 157.5 | 2.1 | -1.2 | 1.2 | -9.4 | . | .
CCOc1cccc(C2C(C(=O)c3ccc(C)o3)=C(O)C(=O)N2c2nccs2)c1 (configuration not stated) | 410.9 | -0.7 | 21.8* | 1.3 | -16.3 | 10.9 | 0.5
CCc1ccc(Nc2n[n+](-c3ccccc3)c(-c3ccc(OC)c(Br)c3)s2)cc1 | 262.6 | 3.9 | 20.2* | -5.2 | -6.1 | 12.8 | 7.2
Cc1cc(N2C(=O)C(O)=C(C(=O)c3cc4ccccc4o3)C2c2ccc([N+](=O)[O-])cc2)no1 (configuration not stated) | 419.0 | 2.2 | 30.1* | 7.5 | -0.5 | 16.2* | -2.5
O=C(c1ccco1)N1CCN(Cc2c(F)cccc2Cl)CC1 | 334.5 | 2.5 | 0.5 | 9.6 | -3.5 | . | .
COc1ccc(N2Cc3ccc(C(=O)N/N=C\c4ccc(O)cc4O)cc3C2)cc1 | 254.4 | 3.8 | 18.8* | . | 3.9 | 13.3 | -2.7
COc1ccccc1CCC(=O)OCC(=O)c1c(N)n(CC(C)C)c(=O)n(C)c1=O | 782.1 | 2.9 | 82.8* | 5.4 | -2.8 | -5.1 | 0.1
O=C(Nc1ccccc1C(=O)O)c1cccc(S(=O)(=O)Nc2ccc(Br)cc2)c1 | 216.4 | 2.2 | 18.1* | 3.9 | 5.7 | 10.2 | 0.1
CCc1ccc2nc(N3C(=O)C(O)=C(C(=O)c4ccco4)C3c3cccs3)sc2c1 (configuration not stated) | 519.5 | 4.2 | 28.7* | 0.7 | -1.8 | 24.2* | 1.0
O=C(Nc1ccc2c(c1)OCO2)c1cnc(Cl)c(Cl)c1 | . | . | . | 3.1 | . | . | .
COc1ccccc1OCc1ccc(C(=O)N2CCN(C(=O)c3ccco3)CC2)cc1 | 330.2 | -2.3 | 6.1 | 12.0 | -5.2 | . | .
COc1ccc(-c2ccnc3nc(-n4cccc4)nn23)cc1 | 272.9 | 0.4 | 18.6* | 2.5 | 7.6 | 19.5* | -5.0
Cn1c(SCC(=O)c2ccc3c(c2)Cc2ccccc2-3)nnc1-c1ccccc1 | 192.8 | 3.2 | 26.0* | -2.0 | -3.6 | 31.5* | -1.2
Cc1cc(C)n(-c2ccnc3cc(Cl)ccc23)n1 | 230.5 | -1.9 | -3.8 | -1.3 | -4.3 | . | .
CCC(c1nnc(SCC(=O)Nc2cccnc2Cl)n1-c1ccccc1)N(C)C (configuration not stated) | 312.4 | 3.3 | -0.8 | -0.6 | 4.6 | . | .
COc1ccc(OC)c(NC(=O)c2cc3ccccc3o2)c1 | 438.3 | -4.2 | 2.9 | -1.3 | 6.4 | . | .
COc1cnc(-c2ccccn2)nc1Sc1ccccc1 | 571.3 | 10.8* | 55.0* | -0.9 | -1.4 | 48.2* | -0.6

Compound activity from PubChem.
